# Measured values as given in ChEMBL document CHEMBL5058577, “EUbOPEN Chemogenomics Library 2 (Multiplex)” (2022).
# Test system: HEK-293T
# Experiment: Multiplex assay against HEK293T
# Type: toxicity, cell-based
# Settings: human
# In short: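 Four dyes were applied at seeding to live cells: Hoechst33342, BioTracker Green Microtubule Cytoskeleton Dye, MitoTracker Red and Annexin V Alexa Fluor 680. Imaging after compound addition used a CQ1 microscope at 37°C and 5% CO2. CellPathfinder machine-learning gating then sorted cells into Hoechst high-intensity objects or normal cells, normal cells into healthy, pyknosed or fragmented nuclei, and pyknosed cells into mitotic or apoptotic, with tubulin, mitochondrial-mass and membrane-permeability phenotypes given as per cents of healthy-nucleus cells.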
# [1] = 12 h, 1 µM, compound concentration 1 uM, replicate 1
# [2] = 12 h, 1 µM, compound concentration 1 uM, replicate 2
# [3] = 12 h, 10 µM, compound concentration 10 uM, replicate 1
# [4] = 12 h, 10 µM, compound concentration 10 uM, replicate 2
# [5] = 24 h, 1 µM, compound concentration 1 uM, replicate 1
# [6] = 24 h, 1 µM, compound concentration 1 uM, replicate 2
# [7] = 24 h, 10 µM, compound concentration 10 uM, replicate 1
# [8] = 24 h, 10 µM, compound concentration 10 uM, replicate 2
# [9] = 48 h, 1 µM, compound concentration 1 uM, replicate 1
# [10] = 48 h, 1 µM, compound concentration 1 uM, replicate 2
# [11] = 48 h, 10 µM, compound concentration 10 uM, replicate 1
# [12] = 48 h, 10 µM, compound concentration 10 uM, replicate 2
smiles,measurement,setting,value
CSc1nc(NC2CCCC2)c([N+](=O)[O-])c(NC2CCCC2)n1 [GS-39783],Population Apoptotic (%),[1],45%
same,Population Fragmented Nuclei (%),[1],11%
same,Population Healthy Nuclei (%),[1],74%
same,Population Hoechst High Intensity Objects (%),[1],8%
same,Population Membrane Permeable-Phenotype (%),[1],0%
same,Population Mitochondria Different-Phenotype (%),[1],41%
same,Population Mitotic Cells (%),[1],54%
same,Population Normal (%),[1],91%
same,Population Pyknosed Nuclei (%),[1],14%
same,Population Tubulin-Different-Phenotype (%),[1],30%
same,Total Cell Count,[1],346
same,Population Apoptotic (%),[2],40%
same,Population Fragmented Nuclei (%),[2],3%
same,Population Healthy Nuclei (%),[2],85%
same,Population Hoechst High Intensity Objects (%),[2],4%
same,Population Mitochondria Different-Phenotype (%),[2],68%
same,Population Mitotic Cells (%),[2],59%
same,Population Normal (%),[2],95%
same,Population Pyknosed Nuclei (%),[2],11%
same,Population Tubulin-Different-Phenotype (%),[2],27%
same,Total Cell Count,[2],301
same,Population Apoptotic (%),[3],29%
same,Population Fragmented Nuclei (%),[3],6%
same,Population Healthy Nuclei (%),[3],81%
same,Population Hoechst High Intensity Objects (%),[3],6%
same,Population Membrane Permeable-Phenotype (%),[3],0%
same,Population Mitochondria Different-Phenotype (%),[3],50%
same,Population Mitotic Cells (%),[3],70%
same,Population Normal (%),[3],93%
same,Population Pyknosed Nuclei (%),[3],12%
same,Population Tubulin-Different-Phenotype (%),[3],40%
same,Total Cell Count,[3],449
same,Population Apoptotic (%),[4],40%
same,Population Fragmented Nuclei (%),[4],5%
same,Population Healthy Nuclei (%),[4],84%
same,Population Hoechst High Intensity Objects (%),[4],5%
same,Population Mitochondria Different-Phenotype (%),[4],68%
same,Population Mitotic Cells (%),[4],60%
same,Population Normal (%),[4],94%
same,Population Pyknosed Nuclei (%),[4],10%
same,Population Tubulin-Different-Phenotype (%),[4],29%
same,Total Cell Count,[4],406
same,Population Apoptotic (%),[5],30%
same,Population Fragmented Nuclei (%),[5],12%
same,Population Healthy Nuclei (%),[5],76%
same,Population Hoechst High Intensity Objects (%),[5],7%
same,Population Membrane Permeable-Phenotype (%),[5],0%
same,Population Mitochondria Different-Phenotype (%),[5],25%
same,Population Mitotic Cells (%),[5],69%
same,Population Normal (%),[5],92%
same,Population Pyknosed Nuclei (%),[5],11%
same,Population Tubulin-Different-Phenotype (%),[5],19%
same,Total Cell Count,[5],492
same,Population Apoptotic (%),[6],38%
same,Population Fragmented Nuclei (%),[6],7%
same,Population Healthy Nuclei (%),[6],84%
same,Population Hoechst High Intensity Objects (%),[6],8%
same,Population Mitochondria Different-Phenotype (%),[6],51%
same,Population Mitotic Cells (%),[6],61%
same,Population Normal (%),[6],91%
same,Population Pyknosed Nuclei (%),[6],7%
same,Total Cell Count,[6],360
same,Population Apoptotic (%),[7],27%
same,Population Fragmented Nuclei (%),[7],11%
same,Population Healthy Nuclei (%),[7],78%
same,Population Hoechst High Intensity Objects (%),[7],5%
same,Population Membrane Permeable-Phenotype (%),[7],1%
same,Population Mitochondria Different-Phenotype (%),[7],30%
same,Population Mitotic Cells (%),[7],72%
same,Population Normal (%),[7],94%
same,Population Pyknosed Nuclei (%),[7],10%
same,Population Tubulin-Different-Phenotype (%),[7],30%
same,Total Cell Count,[7],553
same,Population Apoptotic (%),[8],37%
same,Population Fragmented Nuclei (%),[8],8%
same,Population Healthy Nuclei (%),[8],83%
same,Population Hoechst High Intensity Objects (%),[8],6%
same,Population Membrane Permeable-Phenotype (%),[8],0%
same,Population Mitochondria Different-Phenotype (%),[8],52%
same,Population Mitotic Cells (%),[8],62%
same,Population Normal (%),[8],93%
same,Population Pyknosed Nuclei (%),[8],7%
same,Population Tubulin-Different-Phenotype (%),[8],28%
same,Total Cell Count,[8],474
same,Population Apoptotic (%),[9],35%
same,Population Fragmented Nuclei (%),[9],15%
same,Population Healthy Nuclei (%),[9],74%
same,Population Hoechst High Intensity Objects (%),[9],3%
same,Population Membrane Permeable-Phenotype (%),[9],1%
same,Population Mitochondria Different-Phenotype (%),[9],22%
same,Population Mitotic Cells (%),[9],64%
same,Population Normal (%),[9],96%
same,Population Pyknosed Nuclei (%),[9],9%
same,Population Tubulin-Different-Phenotype (%),[9],22%
same,Total Cell Count,[9],775
same,Population Apoptotic (%),[10],30%
same,Population Fragmented Nuclei (%),[10],13%
same,Population Healthy Nuclei (%),[10],77%
same,Population Hoechst High Intensity Objects (%),[10],6%
same,Population Membrane Permeable-Phenotype (%),[10],0%
same,Population Mitochondria Different-Phenotype (%),[10],32%
same,Population Mitotic Cells (%),[10],69%
same,Population Normal (%),[10],93%
same,Population Pyknosed Nuclei (%),[10],8%
same,Population Tubulin-Different-Phenotype (%),[10],24%
same,Total Cell Count,[10],505
same,Population Apoptotic (%),[11],17%
same,Population Fragmented Nuclei (%),[11],14%
same,Population Healthy Nuclei (%),[11],78%
same,Population Hoechst High Intensity Objects (%),[11],3%
same,Population Membrane Permeable-Phenotype (%),[11],1%
same,Population Mitochondria Different-Phenotype (%),[11],27%
same,Population Mitotic Cells (%),[11],82%
same,Population Normal (%),[11],96%
same,Population Pyknosed Nuclei (%),[11],7%
same,Population Tubulin-Different-Phenotype (%),[11],21%
same,Total Cell Count,[11],856
same,Population Apoptotic (%),[12],30%
same,Population Fragmented Nuclei (%),[12],13%
same,Population Healthy Nuclei (%),[12],77%
same,Population Hoechst High Intensity Objects (%),[12],5%
same,Population Membrane Permeable-Phenotype (%),[12],0%
same,Population Mitochondria Different-Phenotype (%),[12],35%
same,Population Mitotic Cells (%),[12],69%
same,Population Normal (%),[12],94%
same,Population Pyknosed Nuclei (%),[12],8%
same,Total Cell Count,[12],647
